Columns and labels:
Assay type in all cases: functional
Mus musculus [1] = experiment: Antitrypanosomal activity was evaluated against Trypanosoma rhodesiense infections in mice, at dose 106 mg/kg, administered orally; details: route oral
Mus musculus [2] = experiment: Antitrypanosomal activity was evaluated against Trypanosoma rhodesiense infections in mice, at dose 424 mg/kg, administered orally; details: route oral
How it was run: (§1)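 Oral dosing of IUR/HA Swiss mice (six weeks old, 30-32 g) infected i.p. with Wellcome CT strain T. rhodesiense, with five mice per dose level. Survival was followed for 30 days. Deaths before day 4 were counted as toxic and 30-day survivors as cured. ΔMST is the difference in mean survival time between treated and control mice.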

Mus musculus [3] = experiment: Antitrypanosomal activity was evaluated against Trypanosoma rhodesiense infections in mice, at dose 26 mg/kg, administered orally; details: route oral
Mus musculus [4] = experiment: Antitrypanosomal activity was evaluated against Trypanosoma rhodesiense infections in mice, at dose 106 mg/kg, administered orally;Toxic; how it was run: as §1
[5] = tested on: Trypanosoma brucei rhodesiense; experiment: Antitrypanosomal activity against Trypanosoma rhodesiense infections in mice, 424 mg/kg administered subcutaneously; details: route subcutaneous
How it was run: (§2)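 IUR/HA Swiss mice (six weeks old, 30-32 g) infected i.p. with Wellcome CT strain T. rhodesiense. A single subcutaneous dose in peanut oil was given about 2 h after inoculation, with five mice per dose level. Positive control was stilbamidine or 2-hydroxystilbamidine isethionate at 40 mg/kg. Deaths before day 4 were scored toxic, and 30-day survivors cured.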

[6] = tested on: Trypanosoma brucei rhodesiense; experiment: Antitrypanosomal activity against Trypanosoma rhodesiense infections in mice, 6.6 mg/kg administered subcutaneously; details: route subcutaneous
How it was run: (§3)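 Six-week-old IUR/HA Swiss mice (30-32 g), 5 per dose, infected ip with 0.5 mL of a 1:50 000 dilution of heparinized heart blood from donor mice infected 3 days before (Wellcome CT strain). Single sc dose in peanut oil about 2 h post-inoculation. Deaths before day 4 counted toxic. ΔMST versus untreated controls; survivors at 30 days counted cured.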

[7] = tested on: Trypanosoma brucei rhodesiense; experiment: Antitrypanosomal activity against Trypanosoma rhodesiense infections in mice, 3.3 mg/kg administered subcutaneously; details: route subcutaneous; how it was run: as §3
Mus musculus [8] = experiment: (§4) Antitrypanosomal activity was evaluated against Trypanosoma rhodesiense infections in mice, at dose 26 mg/kg, administered subcutaneously;Toxic; details: route subcutaneous; how it was run: as §2
[9] = tested on: Trypanosoma brucei rhodesiense; experiment: Antitrypanosomal activity was evaluated against Trypanosoma rhodesiense infections in mice, at dose 106 mg/kg, administered subcutaneously; details: route subcutaneous; how it was run: as §2
[10] = tested on: Trypanosoma brucei rhodesiense; experiment: Antitrypanosomal activity was evaluated against Trypanosoma rhodesiense infections in mice, at dose 1.6 mg/kg, administered subcutaneously; details: route subcutaneous; how it was run: as §3
[11] = tested on: Trypanosoma brucei rhodesiense; experiment: Anti-trypanosomal activity against Trypanosoma rhodesiense infections in mice, 26 mg/kg administered subcutaneously; details: route subcutaneous; how it was run: as §3
Mus musculus [12] = experiment: (§5) Antitrypanosomal activity was evaluated against Trypanosoma rhodesiense infections in mice, at dose 26 mg/kg, administered subcutaneously; details: route subcutaneous; how it was run: as §2
Mus musculus [13] = experiment: Antitrypanosomal activity was evaluated against Trypanosoma rhodesiense infections in mice, at dose 212 mg/kg, administered subcutaneously;Cures; details: route subcutaneous; how it was run: as §2
[14] = tested on: Trypanosoma brucei rhodesiense; experiment: Antitrypanosomal activity was evaluated against Trypanosoma rhodesiense infections in mice, at dose 212 mg/kg, administered subcutaneously; details: route subcutaneous; how it was run: as §3
Mus musculus [15] = experiment: Antitrypanosomal activity was evaluated against Trypanosoma rhodesiense infections in mice, at dose 26 mg/kg, administered subcutaneously;cures; details: route subcutaneous; how it was run: as §2
[16] = tested on: Trypanosoma brucei rhodesiense; experiment: (§6) Antitrypanosomal activity was evaluated against Trypanosoma rhodesiense infections in mice, at dose 53 mg/kg, administered subcutaneously; details: route subcutaneous; how it was run: as §3
[17] = tested on: Trypanosoma brucei rhodesiense; experiment: Antitrypanosomal activity against Trypanosoma rhodesiense infections in mice, 106 mg/kg administered subcutaneously; details: route subcutaneous; how it was run: as §3
Mus musculus [18] = experiment: Antitrypanosomal activity was evaluated against Trypanosoma rhodesiense infections in mice, at dose 212 mg/kg, administered subcutaneously;Toxic; details: route subcutaneous; how it was run: as §2
Mus musculus [19] = experiment: Antitrypanosomal activity was evaluated against Trypanosoma rhodesiense infections in mice, at dose 106 mg/kg, administered subcutaneously;cures; details: route subcutaneous; how it was run: as §2
Mus musculus [20] = experiment: Antitrypanosomal activity was evaluated against Trypanosoma rhodesiense infections in mice, at dose 13 mg/kg, administered subcutaneously;Toxic; details: route subcutaneous; how it was run: as §2
[21] = tested on: Trypanosoma brucei rhodesiense; experiment: as §4; details: route subcutaneous; how it was run: as §2
[22] = tested on: Trypanosoma brucei rhodesiense; experiment: Antitrypanosomal activity was evaluated against Trypanosoma rhodesiense infections in mice, at dose 106 mg/kg, administered subcutaneously;Toxic; details: route subcutaneous; how it was run: as §2
Mus musculus [23] = experiment: Antitrypanosomal activity was evaluated against Trypanosoma rhodesiense infections in mice, at dose 6.6 mg/kg, administered subcutaneously; details: route subcutaneous; how it was run: as §2
[24] = tested on: Trypanosoma brucei rhodesiense; experiment: as §5; details: route subcutaneous; how it was run: as §2
Mus musculus [25] = experiment: Antitrypanosomal activity was evaluated against Trypanosoma rhodesiense infections in mice, at dose 13 mg/kg, administered subcutaneously; details: route subcutaneous; how it was run: as §2
Mus musculus [26] = experiment: Antitrypanosomal activity was evaluated against Trypanosoma rhodesiense infections in mice, at dose 3.3 mg/kg, administered subcutaneously;Toxic; details: route subcutaneous; how it was run: as §2
Mus musculus [27] = experiment: Antitrypanosomal activity was evaluated against Trypanosoma rhodesiense infections in mice, at dose 26 mg/kg, administered subcutaneously; Cures; details: route subcutaneous; how it was run: as §2
Mus musculus [28] = experiment: as §6; details: route subcutaneous; how it was run: as §2
Mus musculus [29] = experiment: Antitrypanosomal activity was evaluated against Trypanosoma rhodesiense infections in mice, at dose 53 mg/kg, administered subcutaneously; Cures; details: route subcutaneous; how it was run: as §2
Mus musculus [30] = experiment: Antitrypanosomal activity was evaluated against Trypanosoma rhodesiense infections in mice, at dose 13 mg/kg, administered subcutaneously; Cures; details: route subcutaneous; how it was run: as §2
Mus musculus [31] = experiment: Antitrypanosomal activity was evaluated against Trypanosoma rhodesiense infections in mice, at dose 26 mg/kg, administered subcutaneously;Cures; details: route subcutaneous; how it was run: as §2
Mus musculus [32] = experiment: Antitrypanosomal activity was evaluated against Trypanosoma rhodesiense infections in mice, at dose 1.6 mg/kg, administered subcutaneously;Cures; details: route subcutaneous; how it was run: as §2
Mus musculus [33] = experiment: Antitrypanosomal activity was evaluated against Trypanosoma rhodesiense infections in mice, at dose 106 mg/kg, administered subcutaneously;Cures; details: route subcutaneous; how it was run: as §2
Mus musculus [34] = experiment: Antitrypanosomal activity was evaluated against Trypanosoma rhodesiense infections in mice, at dose 13 mg/kg, administered subcutaneously;Cures; details: route subcutaneous; how it was run: as §2
Mus musculus [35] = experiment: Antitrypanosomal activity was evaluated against Trypanosoma rhodesiense infections in mice, at dose 6.6 mg/kg, administered subcutaneously;Cures; details: route subcutaneous; how it was run: as §2

For `CC1(C)N=C(N)N=C(N)N1c1ccc(Oc2ccc(Oc3ccc(N4C(N)=NC(N)=NC4(C)C)cc3)cc2)cc1.Cl.Cl`, the “Delta MST” value (Mus musculus [1]) was 1.9 days, the Toxic (Mus musculus [2]) was 5 and the “Delta MST” value (Mus musculus [3]) was 0.5 days. For the same molecule, the Toxic (Mus musculus [4]) was 4.

For `Cc1cc(N2C(N)=NC(N)=NC2(C)C)ccc1CCc1ccc(N2C(N)=NC(N)=NC2(C)C)cc1C.Cl.Cl`, the Toxic [5] was 5, the “Delta MST” value [6] was 1 days and the “Delta MST” value [7] was 0.4 days. The Toxic (Mus musculus [8]) was 3, the Toxic [9] was 5 and the “Delta MST” value [10] was 0.8 days. For the same molecule, the “Delta MST” value [11] was 1.4 days.

For `Cc1ccc(N2C(N)=NC(N)=NC2(C)C)cc1N1C(N)=NC(N)=NC1(C)C.Cl.Cl`, the Toxic (Mus musculus [12]) was 2, the Toxic [5] was 5 and the “Delta MST” value [6] was 0 days. The “Delta MST” value [7] was 0.2 days, the Toxic [9] was 5 and the “Delta MST” value [10] was 0.2 days. For the same molecule, the “Delta MST” value [11] was -0.1 days.

`Cl.Cl.N=C(N)NC(=N)Nc1ccc(CCc2ccc(NC(=N)N=C(N)N)cc2)cc1` was tested, and the Cures (Mus musculus [13]) was 2, the “Delta MST” value [14] was 12 days and the Cures (Mus musculus [15]) was 1. The “Delta MST” value [16] was 1.4 days, the “Delta MST” value [17] was 8 days and the Toxic [5] was 5. The Toxic (Mus musculus [18]) was 2, the Cures (Mus musculus [19]) was 3 and the “Delta MST” value [11] was 3 days.

In the case of `CC(C)(c1ccc(N2C(N)=NC(N)=NC2(C)C)cc1)c1ccc(N2C(N)=NC(N)=NC2(C)C)cc1.Cl.Cl`, the Toxic (Mus musculus [20]) is reported as 1, the “Delta MST” value [17] is reported as 1.8 days and the Toxic [5] is reported as 5. For the same molecule, the “Delta MST” value [6] was 0.9 days, the Toxic [21] was 1 and the Toxic [22] was 2. The “Delta MST” value [11] was 1.3 days.

Molecule `CC1(C)N=C(N)N=C(N)N1c1ccc(OCCCOc2ccc(N3C(N)=NC(N)=NC3(C)C)cc2)cc1.Cl.Cl` has a Toxic (Mus musculus [23]) of 5, a Toxic [24] of 5 and a Toxic [5] of 5. The “Delta MST” value [7] was 0 days, the Toxic (Mus musculus [25]) was 5 and the Toxic (Mus musculus [26]) was 1. The Toxic [9] was 5 and the “Delta MST” value [10] was 0 days.

For `CC1(C)N=C(N)N=C(N)N1c1ccc(OCOc2ccc(N3C(N)=NC(N)=NC3(C)C)cc2)cc1.Cl.Cl`, the Cures (Mus musculus [23]) was 1, the Cures (Mus musculus [27]) was 3 and the “Delta MST” value [16] was 9 days. For the same molecule, the Toxic [5] was 5, the “Delta MST” value [6] was 2.3 days and the Toxic (Mus musculus [28]) was 2. For the same molecule, the “Delta MST” value [7] was 1.2 days, the Cures (Mus musculus [29]) was 1 and the Toxic [9] was 5. For the same molecule, the “Delta MST” value [10] was 1 days, the “Delta MST” value [11] was 1.8 days and the Cures (Mus musculus [30]) was 3.

With `CC1(C)N=C(N)N=C(N)N1c1ccc(/C=C/c2ccc(N3C(N)=NC(N)=NC3(C)C)cc2)cc1.Cl.Cl` the Cures (Mus musculus [13]) was 4, the Cures (Mus musculus [31]) was 3 and the Cures (Mus musculus [32]) was 1. For the same molecule, the Cures (Mus musculus [33]) was 3, the Cures (Mus musculus [29]) was 5 and the Cures (Mus musculus [34]) was 5. It also gave a Cures (Mus musculus [35]) of 3.

From ChEMBL document CHEMBL1122854, “Novel bis[1,6-dihydro-6,6-dimethyl-1,3,5-triazine-2,4-diamines] as antitrypanosomal agents” (1985)
